According to ChEMBL document CHEMBL1777707, “Structure-based design, synthesis, and nonalcoholic steatohepatitis (NASH)-preventive effect of phenylpropanoic acid peroxisome proliferator-activated receptor (PPAR) α-selective agonists” (Bioorg Med Chem, 2011):
Activity calls are given as the source filed them. The rule behind the calls is not given here.

Experiments:
[1] = biological target: T1, Peroxisome proliferator-activated receptor alpha (Homo sapiens, UniProt Q07869); assay: Agonist activity at Gal4-fussed PPARalpha expressed in human HEK293 cells by reporter gene assay; assay type: functional, cell-based
T1 sequence (Q07869 whole entry): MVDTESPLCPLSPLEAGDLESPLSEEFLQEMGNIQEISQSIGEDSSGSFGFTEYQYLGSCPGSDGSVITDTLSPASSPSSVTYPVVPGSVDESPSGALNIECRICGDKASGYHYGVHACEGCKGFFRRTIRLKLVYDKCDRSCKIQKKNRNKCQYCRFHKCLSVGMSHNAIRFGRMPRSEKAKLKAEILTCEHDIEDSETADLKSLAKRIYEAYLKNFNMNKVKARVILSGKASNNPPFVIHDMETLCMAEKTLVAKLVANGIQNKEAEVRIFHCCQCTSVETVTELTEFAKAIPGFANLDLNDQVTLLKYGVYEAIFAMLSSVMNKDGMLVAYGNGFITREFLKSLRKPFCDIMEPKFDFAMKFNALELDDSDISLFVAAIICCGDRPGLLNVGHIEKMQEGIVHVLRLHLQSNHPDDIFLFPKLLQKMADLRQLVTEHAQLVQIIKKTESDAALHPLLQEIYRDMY
In short: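 Transient transfection of HEK-293 cells with PPAR-GAL4 chimeric receptor plus reporter. EC50 is the molar concentration giving 50% of maximal reporter activity; racemates tested as such.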

[2] = biological target: T2, Peroxisome proliferator-activated receptor delta (Homo sapiens, UniProt Q03181); assay: Agonist activity at Gal4-fussed PPARdelta expressed in human HEK293 cells by reporter gene assay; assay type: functional, cell-based
T2 sequence (Q03181 whole entry): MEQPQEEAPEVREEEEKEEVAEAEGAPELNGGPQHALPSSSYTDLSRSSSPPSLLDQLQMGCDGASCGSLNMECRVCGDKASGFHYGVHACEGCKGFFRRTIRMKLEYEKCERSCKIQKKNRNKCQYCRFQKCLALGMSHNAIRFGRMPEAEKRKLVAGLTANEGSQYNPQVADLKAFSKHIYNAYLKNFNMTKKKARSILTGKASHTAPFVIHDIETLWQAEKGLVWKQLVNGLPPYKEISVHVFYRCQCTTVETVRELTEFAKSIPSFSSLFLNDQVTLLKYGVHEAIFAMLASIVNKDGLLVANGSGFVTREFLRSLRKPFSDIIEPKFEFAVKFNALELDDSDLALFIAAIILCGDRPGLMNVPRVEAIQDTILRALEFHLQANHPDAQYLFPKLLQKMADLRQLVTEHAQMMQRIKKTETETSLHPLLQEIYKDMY

[3] = biological target: T3, Peroxisome proliferator-activated receptor gamma (Homo sapiens, UniProt P37231); assay: Agonist activity at Gal4-fussed PPARgamma expressed in human HEK293 cells by reporter gene assay; assay type: functional, cell-based
T3 sequence (P37231 whole entry): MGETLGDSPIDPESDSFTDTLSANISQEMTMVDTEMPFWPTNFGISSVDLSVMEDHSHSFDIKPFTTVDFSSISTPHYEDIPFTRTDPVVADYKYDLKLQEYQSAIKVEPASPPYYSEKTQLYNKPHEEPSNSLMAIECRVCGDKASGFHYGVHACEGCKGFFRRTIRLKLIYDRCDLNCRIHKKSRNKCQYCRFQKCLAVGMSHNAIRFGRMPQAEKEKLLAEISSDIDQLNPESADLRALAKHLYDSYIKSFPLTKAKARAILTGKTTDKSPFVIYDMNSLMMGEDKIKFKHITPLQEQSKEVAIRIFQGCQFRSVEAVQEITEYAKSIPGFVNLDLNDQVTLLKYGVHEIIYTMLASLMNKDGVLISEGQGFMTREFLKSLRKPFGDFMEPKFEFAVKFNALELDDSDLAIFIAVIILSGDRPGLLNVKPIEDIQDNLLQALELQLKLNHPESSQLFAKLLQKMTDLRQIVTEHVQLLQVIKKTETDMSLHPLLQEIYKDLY

[4] = test system: Rattus norvegicus; assay: Protection against nonalcoholic steatohepatitis progression in 4 weeks choline deficient high-fat diet fed methemoglobinemic Wistar rat assessed as increase of alanine transaminase level at 1 mg/kg/day, ip administered for 6 weeks in presence of 40 mg/kg/day, ip of sodium nitrite; assay type: functional, organism-based
In short: (§1)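 Rats fed CDHF diet from 6 weeks of age for 4 weeks, then kept on CDHF over a 6-week period with daily ip NaNO2 40 mg/kg to cause methemoglobinemia; treated group also got compound 1 mg/kg/day. Controls were normal chow, CDHF alone and NASH. Housed singly, 12-h light-dark cycle, food and water ad libitum. Endpoints taken at study end.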

[5] = test system: Rattus norvegicus; assay: Protection against nonalcoholic steatohepatitis progression in 4 weeks choline deficient high-fat diet fed methemoglobinemic Wistar rat assessed as prevention of liver atrophy formation at 1 mg/kg/day, ip administered for 6 weeks by hematoxylin and eosin staining in presence of 40 mg/kg/day, ip of sodium nitrite; assay type: functional, organism-based; in short: as §1
[6] = test system: Rattus norvegicus; assay: Protection against nonalcoholic steatohepatitis progression in 4 weeks choline deficient high-fat diet fed methemoglobinemic Wistar rat assessed as prevention of nodule formation in liver at 1 mg/kg/day, ip administered for 6 weeks by hematoxylin and eosin staining in presence of 40 mg/kg/day, ip of sodium nitrite; assay type: functional, organism-based; in short: as §1
[7] = test system: Rattus norvegicus; assay: Protection against nonalcoholic steatohepatitis progression in 4 weeks choline deficient high-fat diet fed methemoglobinemic Wistar rat assessed as increase of liver function at 1 mg/kg/day, ip administered for 6 weeks in presence of 40 mg/kg/day, ip of sodium nitrite; assay type: functional, organism-based; in short: as §1
[8] = test system: Rattus norvegicus; assay: Protection against nonalcoholic steatohepatitis progression in 4 weeks choline deficient high-fat diet fed methemoglobinemic Wistar rat assessed as effect on features of fatty liver at 1 mg/kg/day, ip administered for 6 weeks by hematoxylin and eosin staining in presence of 40 mg/kg/day, ip of sodium nitrite; assay type: functional, organism-based; in short: as §1
[9] = Selectivity ratio EC50 for Gal4-fussed PPARdelta to EC50 for Gal4-fussed PPARalpha
[10] = test system: Rattus norvegicus; assay: Protection against nonalcoholic steatohepatitis progression in 4 weeks choline deficient high-fat diet fed methemoglobinemic Wistar rat assessed as increase of aspartate amino transferase level at 1 mg/kg/day, ip administered for 6 weeks in presence of 40 mg/kg/day, ip of sodium nitrite; assay type: functional, organism-based; in short: as §1
[11] = test system: Rattus norvegicus; assay: Protection against nonalcoholic steatohepatitis progression in 4 weeks choline deficient high-fat diet fed methemoglobinemic Wistar rat assessed as prevention of liver fibrosis at 1 mg/kg/day, ip administered for 6 weeks by Masson Trichrome staining in presence of 40 mg/kg/day, ip of sodium nitrite; assay type: functional, organism-based; in short: as §1
[12] = test system: Rattus norvegicus; assay: Protection against nonalcoholic steatohepatitis progression in 4 weeks choline deficient high-fat diet fed methemoglobinemic Wistar rat assessed as increase of alkaline phosphatase level at 1 mg/kg/day, ip administered for 6 weeks in presence of 40 mg/kg/day, ip of sodium nitrite; assay type: functional, organism-based; in short: as §1
[13] = test system: Rattus norvegicus; assay: Protection against nonalcoholic steatohepatitis progression in 4 weeks choline deficient high-fat diet fed methemoglobinemic Wistar rat assessed as prevention of liver necrosis at 1 mg/kg/day, ip administered for 6 weeks by Masson Trichrome staining in presence of 40 mg/kg/day, ip of sodium nitrite; assay type: functional, organism-based; in short: as §1

EC50 [1] [nM]	EC50 [2] [nM]	EC50 [3] [nM]	Compound	other results
8.8	120	820	CCC(Cc1ccc(OC)c(CNC(=O)c2ccc(Oc3ccccc3)cc2)c1)C(=O)O (racemic)	
52	1400	460	CCC(Cc1ccc(OC)c(CNC(=O)c2ccc(OCc3ccccc3)cc2)c1)C(=O)O (racemic)	
60	1400	780	CCC(Cc1ccc(OC)c(CNC(=O)c2ccc(OCCc3ccccc3)cc2)c1)C(=O)O (racemic)	
29	800	990	CC[C@@H](Cc1ccc(OC)c(CNC(=O)c2ccc(Oc3ccc(Br)cc3)cc2)c1)C(=O)O	
12	110	4400	CCC(Cc1ccc(OC)c(CNC(=O)c2ccc(OC(F)(F)F)cc2)c1)C(=O)O (racemic)	
	360	9600	CCC(Cc1ccc(OC)c(CNC(=O)c2ccc(C)cc2)c1)C(=O)O (racemic)	
74	4100	710	CCC(Cc1ccc(OC)c(CNC(=O)c2cccc(-c3ccccc3)c2)c1)C(=O)O (racemic)	
7.6		340	CCC(Cc1ccc(OC)c(CNC(=O)c2ccc(-c3ccccc3)cc2)c1)C(=O)O (racemic)	
41	4800	4600	CCC(Cc1ccc(OC)c(CNC(=O)c2cccc(Oc3ccccc3)c2)c1)C(=O)O (racemic)	
15	580	830	CC[C@@H](Cc1ccc(OC)c(CNC(=O)c2ccc(Oc3ccc(Cl)cc3)cc2)c1)C(=O)O	
5	300	920	CC[C@@H](Cc1ccc(OC)c(CNC(=O)c2ccc(Oc3ccc(F)cc3)cc2)c1)C(=O)O	Activity [4]: Active; Activity [5]: Active; Activity [6]: Active; Activity [7]: Active; Activity [8]: inactive; Ratio EC50 [9]: 25; Activity [10]: Active; Activity [11]: Active; Activity [12]: Active; Activity [13]: Active
		> 10000	CCC(Cc1ccc(OC)c(CNC(=O)c2ccccc2)c1)C(=O)O (racemic)	
3600	> 10000	> 10000	CCC(Cc1ccc(OC)c(CNC(=O)c2ccccc2-c2ccccc2)c1)C(=O)O (racemic)	
3600	> 10000	> 10000	CCC(Cc1ccc(OC)c(CNC(=O)c2ccccc2Oc2ccccc2)c1)C(=O)O (racemic)	
